Activity calls are given as the source filed them. The calls are words filed in the database; no cut-off is given here.
What was measured:
HL-60 [1] = test: Effect on human HL60 cells assessed as fold change in IPO13 gene expression at 1.085 uM incubated for 6 hrs by microarray-based method; type: functional
In short: (§1)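 HL60 cells were treated in triplicate with 1.085 µM or vehicle for 6 h. Total RNA was extracted with on-column DNase treatment and profiled on expression arrays.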

HL-60 [2] = test: Effect on human HL60 cells assessed as fold change in TBCC gene expression at 1.085 uM incubated for 6 hrs by microarray-based method; type: functional; in short: as §1
HL-60 [3] = test: Effect on human HL60 cells assessed as fold change in GDF10 gene expression at 1.085 uM incubated for 6 hrs by microarray-based method; type: functional; in short: as §1
HL-60 [4] = test: Induction of cell cycle arrest in human HL60 cells assessed as accumulation of cells at G2/M phase at EC50 by PI staining based flow cytometric analysis; type: functional; conditions: TDE = time-dependent effect
HL-60 [5] = test: Effect on human HL60 cells assessed as fold change in ZNF79 gene expression at 1.085 uM incubated for 6 hrs by microarray-based method; type: functional
HL-60 [6] = test: Effect on human HL60 cells assessed as fold change in SPRY1 gene expression at 1.085 uM incubated for 6 hrs by microarray-based method; type: functional; in short: as §1
RS4-11 [7] = test: Induction of apoptosis in human RS4:11 cells assessed as accumulation of cells at sub G2 phase at 300 nM incubated for 18 hrs in presence of PARP antibody by immunofluorescent staining based flow cytometric analysis relative to control; type: functional
In short: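 RS4;11 cells treated with 300 nM or DMSO vehicle for 18 h, then pulsed with 10 μM BrdU for 1 h. Harvested cells immunostained for BrdU/PI (cell cycle), γH2AX (DNA damage) and PARP (apoptosis). Multicolor flow cytometry gated G1, sub-G2-like, G2/M and sub-G0/G1 populations.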

HL-60 [8] = test: Effect on human HL60 cells assessed as fold change in TIAL1 gene expression at 1.085 uM incubated for 6 hrs by microarray-based method; type: functional; in short: as §1
RS4-11 [9] = test: Effect on human RS4:11 cells assessed as increase in p53 protein expression at 300 nM incubated for 15 to 360 mins by Western blot analysis; type: functional, cell-based
In short: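 Leukemia cells (RS4;11, CEM, HL60) treated with 300 nM for 0, 15, 30, 60 and 360 min. Western blotting for β-tubulin and p53, with lamin B1 as loading control and chemiluminescent detection.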

HL-60 [10] = test: Induction of cell cycle arrest in human HL60 cells assessed as increase in accumulation of cells at sub G1 phase at EC50 by PI staining based flow cytometric analysis; type: functional; conditions: TDE = time-dependent effect
HL-60 [11] = test: Effect on human HL60 cells assessed as fold change in HOXB-AS3 gene expression at 1.085 uM incubated for 6 hrs by microarray-based method; type: functional; in short: as §1

COC(=O)c1[nH]c2cc(OC)ccc2c1-c1ccc(C(F)(F)F)cc1
fold change (FC) (HL-60 [1]): 1.8 | fold change (FC) (HL-60 [2]): -1.54 | fold change (FC) (HL-60 [3]): -1.56 | Activity (HL-60 [4]): Tde | fold change (FC) (HL-60 [5]): -1.88 | fold change (FC) (HL-60 [6]): -1.5 | Activity (RS4-11 [7]): 3.5% | fold change (FC) (HL-60 [8]): 1.63 | Activity (RS4-11 [9]): Active | Activity (HL-60 [10]): Tde | fold change (FC) (HL-60 [11]): -1.54
